Measured values taken from PubChem BioAssay.
Values without a mark were called inactive. Calls of active or inactive are those of the source.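 The calls were made as follows, unless noted: active = viability at or below 10% of carrier control in both of two separate runs; inconclusive = viability at or below 10% in only one of the two runs; inactive = the rest.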

Assay: reduced viability of SK-BR-3 breast cancer cells – cell-based, 24 h, human, pilot screen (AID 572);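 also: compound exposure lasted between 18 and 24 h rather than exactly 24 h; 100% = carrier-treated control wells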
Conditions: SK-BR-3 viability, CellTiter-Glo luminescence, at 10 µM, stronger effect = lower value

Structure (SMILES) | viability [%]
O=C(Cn1nnc(-c2cccc(C(F)(F)F)c2)n1)NC(=O)NCc1ccco1 | 89
Cc1cccc(NS(=O)(=O)c2cc(C(=O)OCC(=O)Nc3cc(C)on3)ccc2C)c1 | 93
O=C(O)c1c(Cl)c(Cl)c(Cl)c(Cl)c1C(=O)N1CCOCC1 | 109
CCN1CCCC1CNC(=O)CS(=O)(=O)Cc1nc(-c2ccccc2C)oc1C (stereo not given) | 97
Cc1ccc(OCC(O)Cn2c(=N)n(CCN3CCCCC3)c3ccccc32)cc1 (stereo not given) | 79
O=C1c2ccccc2CN1CCNS(=O)(=O)c1ccc(Cl)cc1 | 104
COC(=O)C1CCN(C(=O)c2sc3nc(-c4ccc(F)cc4)cn3c2C)CC1 | 76.5
CCCCc1cc(=O)oc2cc(C)cc(OC(C)C(=O)O)c12 (stereo not given) | 116
COc1cccc(OC)c1OCCN1CCN(C(=O)c2ccco2)CC1 | 86.5
CC(C)NC(=O)CSCc1ccccc1Cl | 96
CC(=O)N1CCN(c2ccc(N=Cc3c(O)n(Cc4ccccc4)c(=O)[nH]c3=O)cc2)CC1 | 89
CCC1=C(C(=O)OC)C(c2cc(OC)ccc2OC)C(C#N)=C(N)O1 (stereo not given) | 99.5
CCCCCn1c(CN2CCN(C(=O)OCC)CC2)nc2c1c(=O)[nH]c(=O)n2C | 82
Cc1ccc(N2CCN(C(=S)c3ccc(N(C)C)cc3)CC2)cc1 | 89.5
COc1ccccc1NC(=O)N1CCCC1C(=O)NC1CCCCC1 (stereo not given) | 104
CCOc1ccc(OCC)c(NC(=O)CN2CCN(C(=O)c3ccco3)CC2)c1 | 75
C=CCN(C(=O)CNC(=O)c1ccco1)C(C(=O)NC1CCCCC1)c1ccccc1F (stereo not given) | 108
Cc1ccc2cc(CN(CC3CCCO3)S(=O)(=O)c3ccc4c(c3)OCCO4)c(=O)[nH]c2c1C (stereo not given) | 86.5
COc1cc(OC)cc(-n2nnnc2SCC(=O)N2CCCC2)c1 | 87
O=C(CSc1nnc(Cn2nnc(-c3ccccc3)n2)n1-c1ccccc1)Nc1ccc(F)cc1 | 91

Structure (SMILES) | viability [%]
O=C(NC1CCCC1)c1ccc(S(=O)(=O)N2CCCC2)cc1 | 107
C=CCSc1nnc(-c2ccccc2NC(C)=O)c(=O)[nH]1 | 106
COc1ccc(C2C(=O)N(C3CCCCC3)CC(=O)N2Cc2ccco2)cc1 (stereo not given) | 110
COc1ccc(-c2cc(O)cc(O)c2)cc1 | 108
Cc1cccc(NC(=O)CCN2CCN(C/C=C/c3ccccc3)CC2)c1 | 87.5
CCCn1c2ccccc2c2nnc(SCC(=O)OCC)nc21 | 95
COc1cccc(C2C(C(=O)c3cc4ccccc4o3)=C(O)C(=O)N2CCN(C)C)c1OC (stereo not given) | 104
O=C(COc1ccc(F)cc1Br)N1CCc2ccccc21 | 97.5
S=C(c1ccc(-c2cc(Cl)ccc2Cl)o1)N1CCOCC1 | 80.5
O=C(NCN1CCCCC1)c1cnccn1 | 95.5
O=C(CSc1nnc(-c2ccco2)c(-c2ccco2)n1)Nc1ccccc1 | 102
CCC1(c2ccc(F)cc2)NC(=O)N(CC(=O)c2ccc[nH]2)C1=O (stereo not given) | 110
CCN1CCN(C(=O)c2ccc3c(=O)n(C4CCCC4)c(=S)[nH]c3c2)CC1 | 85.5
N#CC1=C(N)SC(N)=C(C#N)C1CCc1ccccc1 | 79.5
O=C(NCc1ccc2c(c1)OCO2)C1CCCN(S(=O)(=O)c2cccnc2)C1 (stereo not given) | 95.5
Cc1cccc(-c2noc(CCC(=O)Nc3ccccc3)n2)c1 | 106
Nc1ncnc(Nc2ccccc2C(F)(F)F)n1 | 93.5
CCNc1nc(N2CCCCC2)nc(-n2nnc(C(=O)OCC)c2C)n1 | 162
Cc1ccc(S(=O)(=O)N2CCCC(C(=O)NC3=NCCS3)C2)cc1 (stereo not given) | 97.5
O=C1C(C=NCCCn2ccnc2)=C(O)c2ccccc21 | 83

Assay: HUVEC growth inhibition – cell-based, human, primary screen (AID 575;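 active = viability at or below 30% in both replicate assays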;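 also: 100% = median of untreated cell wells with 0.1% DMSO on each plate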)
Conditions: HUVEC proliferation, CellTiter-Glo luminescence, 72 h; at 10 µM; stronger effect = lower value
Procedure, shortened: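 Test system: primary human umbilical vein endothelial cells. Quantity: 1250 cells/well. Compound: single 10 µM dose, 0.1% DMSO, from 5x medium stock. Timing: 72 h treatment at 37 °C. Detection: ATP-based CellTiter-Glo luminescent read. Benchmarks: vehicle and MePR control wells. Format: 384-well plates coated with collagen.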

Structure (SMILES) | viability
O=C(Cn1nnc(-c2cccc(C(F)(F)F)c2)n1)NC(=O)NCc1ccco1 | 98.3%
Cc1cccc(NS(=O)(=O)c2cc(C(=O)OCC(=O)Nc3cc(C)on3)ccc2C)c1 | 77.7%
O=C(O)c1c(Cl)c(Cl)c(Cl)c(Cl)c1C(=O)N1CCOCC1 | 106%
CCN1CCCC1CNC(=O)CS(=O)(=O)Cc1nc(-c2ccccc2C)oc1C (stereo not given) | 83%
Cc1ccc(OCC(O)Cn2c(=N)n(CCN3CCCCC3)c3ccccc32)cc1 (stereo not given) | 2.43% (active)
O=C1c2ccccc2CN1CCNS(=O)(=O)c1ccc(Cl)cc1 | 98%
COC(=O)C1CCN(C(=O)c2sc3nc(-c4ccc(F)cc4)cn3c2C)CC1 | 99.8%
CCCCc1cc(=O)oc2cc(C)cc(OC(C)C(=O)O)c12 (stereo not given) | 109%
COc1cccc(OC)c1OCCN1CCN(C(=O)c2ccco2)CC1 | 107%
CC(C)NC(=O)CSCc1ccccc1Cl | 86.8%
CC(=O)N1CCN(c2ccc(N=Cc3c(O)n(Cc4ccccc4)c(=O)[nH]c3=O)cc2)CC1 | 83.5%
CCC1=C(C(=O)OC)C(c2cc(OC)ccc2OC)C(C#N)=C(N)O1 (stereo not given) | 71.9%
CCCCCn1c(CN2CCN(C(=O)OCC)CC2)nc2c1c(=O)[nH]c(=O)n2C | 88.9%
Cc1ccc(N2CCN(C(=S)c3ccc(N(C)C)cc3)CC2)cc1 | 91.8%
COc1ccccc1NC(=O)N1CCCC1C(=O)NC1CCCCC1 (stereo not given) | 101%
CCOc1ccc(OCC)c(NC(=O)CN2CCN(C(=O)c3ccco3)CC2)c1 | 82.4%
C=CCN(C(=O)CNC(=O)c1ccco1)C(C(=O)NC1CCCCC1)c1ccccc1F (stereo not given) | 96.2%
Cc1ccc2cc(CN(CC3CCCO3)S(=O)(=O)c3ccc4c(c3)OCCO4)c(=O)[nH]c2c1C (stereo not given) | 84.1%
COc1cc(OC)cc(-n2nnnc2SCC(=O)N2CCCC2)c1 | 94.9%
O=C(CSc1nnc(Cn2nnc(-c3ccccc3)n2)n1-c1ccccc1)Nc1ccc(F)cc1 | 64.1%

Structure (SMILES) | viability
O=C(NC1CCCC1)c1ccc(S(=O)(=O)N2CCCC2)cc1 | 103%
C=CCSc1nnc(-c2ccccc2NC(C)=O)c(=O)[nH]1 | 105%
COc1ccc(C2C(=O)N(C3CCCCC3)CC(=O)N2Cc2ccco2)cc1 (stereo not given) | 95.9%
COc1ccc(-c2cc(O)cc(O)c2)cc1 | 71.7%
Cc1cccc(NC(=O)CCN2CCN(C/C=C/c3ccccc3)CC2)c1 | 66%
CCCn1c2ccccc2c2nnc(SCC(=O)OCC)nc21 | 88.8%
COc1cccc(C2C(C(=O)c3cc4ccccc4o3)=C(O)C(=O)N2CCN(C)C)c1OC (stereo not given) | 96.8%
O=C(COc1ccc(F)cc1Br)N1CCc2ccccc21 | 77.3%
S=C(c1ccc(-c2cc(Cl)ccc2Cl)o1)N1CCOCC1 | 86.4%
O=C(NCN1CCCCC1)c1cnccn1 | 103%
O=C(CSc1nnc(-c2ccco2)c(-c2ccco2)n1)Nc1ccccc1 | 89.2%
CCC1(c2ccc(F)cc2)NC(=O)N(CC(=O)c2ccc[nH]2)C1=O (stereo not given) | 99.3%
CCN1CCN(C(=O)c2ccc3c(=O)n(C4CCCC4)c(=S)[nH]c3c2)CC1 | 82.9%
N#CC1=C(N)SC(N)=C(C#N)C1CCc1ccccc1 | 44.8%
O=C(NCc1ccc2c(c1)OCO2)C1CCCN(S(=O)(=O)c2cccnc2)C1 (stereo not given) | 101%
Cc1cccc(-c2noc(CCC(=O)Nc3ccccc3)n2)c1 | 79.4%
Nc1ncnc(Nc2ccccc2C(F)(F)F)n1 | 99.5%
CCNc1nc(N2CCCCC2)nc(-n2nnc(C(=O)OCC)c2C)n1 | 116%
Cc1ccc(S(=O)(=O)N2CCCC(C(=O)NC3=NCCS3)C2)cc1 (stereo not given) | 83%
O=C1C(C=NCCCn2ccnc2)=C(O)c2ccccc21 | 105%
